From PubChem BioAssay
Most compounds without a hit are left out; they make up all but 2.5% or so of the library.
TRPC6 act = mouse TRPC6 channel activation; actives 0.13% (n = 310,000); Q61143; B-score at 10 µM; HEK293-TRPC6 membrane potential dye fluorescence; hits give high values;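 active means B-score of the integrated fluorescence ratio above library mean plus 3 SD, and starting fluorescence ratio within library mean plus 5 SD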;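 further: higher score means more depolarization so channel activation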
TRPC4 agonist = opens the mouse TRPC4 cation channel; AID 2237; actives 0.49% (n = 310,000); HEK293 TRPC4beta/mu-opioid, Fluo4 calcium fluorescence; hits give high values; B-score at 10 µM;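 active means B-score above 5 SD of library B-scores, and initial fluorescence ratio not above library mean plus 5 SD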;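 further: positive B-score marks a calcium rise read as TRPC4 activation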
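Incubation: 45 min room-temperature Fluo4 loading, 110 s read / System: HEK293 cells stably co-expressing mouse TRPC4beta and mu-opioid receptor / Signal: Fluo4 fluorescence, kinetic / Control set: buffer (low) and maximal DAMGO (high) / Measure: integrated baseline-normalised fluorescence ratio, converted to per-well B score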
TRPC6 inhibitor = mouse TRPC6 channel inhibition. B-score at 10 µM. Q61143. HEK293-TRPC6, membrane potential dye, ACh-evoked depolarization; hits give low values. actives 1.1% (n = 310,000);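 active means B-score under library mean minus 3 SD, initial fluorescence not abnormally high, positive integrated signal ratio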;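 further: B-score derived from integrated fluorescence ratio over the kinetic read; more negative B-score means stronger inhibition of depolarization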
Pemphigus Ab inh = human desmoglein-3 autoantibody binding inhibition; P32926; DSG3-coupled beads, scFv-anti-DSG3-GFP binding, flow cytometry; hits give low values; binding (percent of control), % at 10 µM; actives 0.48% (n = 310,000);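 active means binding more than 3 SD below its plate's average and above zero; inconclusive means below that plate limit but binding exactly zero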;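 further: hits lower antibody fragment binding to DSG3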
TRPC4 PAM = allosterically enhances the mouse TRPC4 cation channel | Q9QUQ5 | HEK293 TRPC4beta/mu-opioid, DAMGO EC20, Fluo-4 Ca2+ flux; hits give high values | B-score at 10 µM | actives 0.42% (n = 310,000);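 active means B-score of calcium response area above 5 SD of library B-scores, with initial fluorescence ratio within 5 SD of library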;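 further: B-score of integrated fluorescence ratio over time as area under calcium response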
TRPC4 inh = inhibitors of mouse TRPC4 channel. Q9QUQ5. HEK293 TRPC4beta/mu-opioid, DAMGO-evoked Fluo4 calcium flux; hits give low values. B-score at 10 µM. actives 0.39% (n = 300,000). AID 2247;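 active means B-score over 3 SD under the library average, no early fluorescence shift, positive overall ratio signal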
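Signal: kinetic Fluo4 fluorescence imaging of calcium influx. Material: stable TRPC4beta/mu-opioid receptor HEK293 cells. Probe or stimulus: DAMGO in two steps, submaximal then maximal.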
TRPC4 sel inh 2 = mouse TRPC4 off-target activity of TRPC6 inhibitors, second screen; AID 2776; actives 42% (n = 920); HEK293 TRPC4/MOR, membrane potential dye fluorescence; channel activated by saturating DAMGO dose; inhibition, % at 10 µM; shares compounds with TRPC6 inhibitor;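 active means compounds whose fluorescence signal differed from control wells by over 3 SD, either direction, in both duplicate plates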
TRPC4 spec = tests whether TRPC6 inhibitors also affect mouse TRPC4; shares compounds with TRPC6 inhibitor; HEK293 TRPC4/mu-opioid, membrane potential fluorescence; activity change, negative = inhibition, % at 10 µM; actives 61% (n = 920);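 active means rise or fall in signal beyond 3 SD of buffer-only wells in both replicate plates, either sign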;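 further: integrated kinetic ratio of fluorescence range over baseline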
HEK293 MPD ctr 2-1 = second counter-screen for TRPC6 inhibitors: parental HEK293 cells. shares compounds with TRPC6 inhibitor. parental HEK293 membrane potential dye fluorescence; maximal acetylcholine challenge after compound addition. AID 2779. signal change vs control, % at 10 µM. actives 31% (n = 920);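 active means membrane potential signal moving either way by over 3 SD of the maximum-effect control, in both duplicate plates, meaning non-specific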
HEK293 MPD ctr-1 = checks TRPC6 inhibitor effects in parental HEK293 cells; shares compounds with TRPC6 inhibitor; parental HEK293 membrane potential dye fluorescence; membrane potential signal change, % at 10 µM; actives 60% (n = 920); AID 2780;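 active means membrane potential signal shifting up or down by more than 3 SD of buffer-only wells, on both duplicate plates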
HEK293 MPD ctr-2 = parental HEK293 nonspecific activity of TRPC6 modulators; shares compounds with TRPC6 inhibitor; membrane potential dye fluorescence; membrane potential signal change, % at 10 µM; actives 51% (n = 2,400);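 active means membrane potential signal moves up or down beyond 5 SD from buffer-only wells, on both duplicate plates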
HEK293 MPD ctr 2-2 = parental HEK293 nonspecific activity of TRPC6 modulators, second screen | shares compounds with TRPC6 inhibitor | actives 14% (n = 2,400) | AID 488926 | inhibition, % at 10 µM | membrane potential dye fluorescence; after compound, maximal acetylcholine stimulation;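 active means membrane potential signal drops by more than 5 SD from the mean control signal, in both duplicate plates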;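 further: plate controls were acetylcholine ECmax control wells for no effect and buffer only wells for full effect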
TRPC4/MOR mod = tests whether TRPC6 modulators also affect mouse TRPC4 | shares compounds with TRPC6 inhibitor | HEK293 TRPC4/mu-opioid, membrane potential fluorescence | percent change from control (negative = decrease, positive = increase), % at 10 µM | actives 69% (n = 2,400) | AID 488927;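 active means membrane potential signal moved up or down beyond 5 SD of buffer control wells, in both duplicate plates, actives on both sides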;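 further: plate controls were assay buffer wells for no effect and DAMGO maximal-effect wells for full effect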
TRPC4/MOR inh 2 = mouse TRPC4 off-target activity of TRPC6 modulators, second screen; shares compounds with TRPC6 inhibitor; inhibition, % at 10 µM; actives 55% (n = 2,400); HEK293 TRPC4/mu-opioid, membrane potential dye fluorescence; stimulated with maximal-effect DAMGO; AID 488928;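 active means drop in membrane potential signal beyond 5 SD of the control wells in both duplicate plates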;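 further: TRPC4 counter screen for TRPC6 hits run under conditions tuned for TRPC6 not TRPC4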
TRPC6 block conf = confirmation of mouse TRPC6 inhibitors; HEK293-TRPC6, membrane potential dye, ACh-evoked depolarization; inhibition, % at 10 µM; shares compounds with TRPC6 inhibitor; AID 488960; actives 43% (n = 3,300);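 active means fluorescence ratio falls more than 5 SD below the full-stimulation control mean, in both duplicate runs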;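 further: integrated fluorescence ratio of peak minus minimum over baseline after agonist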
TRPC6 act confirm = mouse TRPC6 activator confirmation. actives 11% (n = 2,800). AID 488961. HEK293-TRPC6 membrane potential dye fluorescence, FDSS. activation, % at 10 µM. shares compounds with TRPC6 inhibitor;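 active means ratio signal rise beyond 5 SD above unstimulated control wells' mean, seen in both duplicate runs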;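 further: plate controls were buffer EC0 wells for no effect and acetylcholine ECmax response for full effect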
Numbers without * were called inactive; i = inactive; ? = inconclusive; nt = not tested or not shown.

SMILES	TRPC6 act	TRPC4 agonist	TRPC6 inhibitor	Pemphigus Ab inh	TRPC4 PAM	TRPC4 inh	HEK293 MPD ctr-2	HEK293 MPD ctr 2-2	TRPC4/MOR mod	TRPC4/MOR inh 2	TRPC6 block conf	TRPC6 act confirm	others
CC(NC(=O)c1ccc(OC2CCN(S(=O)(=O)N(C)C)CC2)cc1)C1CC1 (configuration not stated)	i	i	i	98.2	i	i	nt	nt	nt	nt	nt	nt
CCOCCCNC(=S)N1C2CCC1CC(NC(=O)Nc1ccc(C(=O)OCC)cc1)C2 (configuration not stated)	i	i	-7.17*	110.5	i	i	i	i	i	i	66.5%*	nt
CCOC(=O)c1cnc2c(C)c(C)ccc2c1NCCN1CCOCC1	i	i	-5.8*	106.5	i	i	86.0%*	77.0%*	27.5%*	33.0%*	i	i
O=C1CSC2(C(=O)N3CCCc4cccc2c43)N1c1cccc(C(F)(F)F)c1 (configuration not stated)	i	i	i	95.9	i	i	nt	nt	nt	nt	nt	nt
O=c1cc(-c2ccccc2)[nH]n1-c1ccc([N+](=O)[O-])cc1	i	i	-7.88*	94.4	i	i	nt	nt	nt	nt	66.5%*	i	TRPC4 sel inh 2=i;TRPC4 spec=11.8%*;HEK293 MPD ctr 2-1=i;HEK293 MPD ctr-1=5.7%*
COc1ccc(S(=O)(=O)Nc2cccc(N(C)S(C)(=O)=O)c2)cc1Br	i	i	i	123.3	i	i	nt	nt	nt	nt	nt	nt
COC(=O)c1ccccc1OCc1cccc(C)n1	i	i	i	102.0	i	i	nt	nt	nt	nt	nt	nt
Cc1ccc([N+](=O)[O-])cc1N=Nc1c(-c2ccc([N+](=O)[O-])cc2)[nH]n(C(N)=S)c1=O	i	i	-6.36*	103.0	i	i	i	i	i	47.5%*	48.0%*	i
NS(=O)(=O)c1ccc(CCNCc2cc(Cl)ccc2OCc2ccccc2)cc1	i	i	i	98.4	i	i	nt	nt	nt	nt	nt	nt
Cc1sc2ncnc(NCc3ccccc3)c2c1C	i	i	i	113.7	i	i	nt	nt	nt	nt	nt	nt
CCCOc1ccc(N2C(=O)CC(N(CCc3ccc(OC)cc3)C(=O)/C=C/C(=O)O)C2=O)cc1 (configuration not stated)	i	i	-10.1*	100.2	i	i	nt	nt	nt	nt	i	i	TRPC4 sel inh 2=i;TRPC4 spec=i;HEK293 MPD ctr 2-1=i;HEK293 MPD ctr-1=i
